Hits are enriched below; roughly 2.8% of the tested compounds scored in any of these assays.
HTRA1 inhibitor – HTRA1 (human) protease inhibition; Q92743; recombinant HTRA1, FP-rhodamine activity-based probe, fluorescence polarization; inhibition, % at 5.96 µM; AID 504803; actives 0.5% (n = 340,000); in the data active means inhibition above about 36%;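 further: 0% = enzyme with DMSO and 100% = wells lacking enzyme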
ABHD4 inh – ABHD4 (mouse) inhibition, primary FP screen; inhibition, % at 8.92 µM; actives 0.54% (n = 370,000); Q8VD66; purified mABHD4, FP-Rh probe fluorescence polarization; AID 720543;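 active means inhibition exceeding the mean over every tested compound plus 3 SD, cut at about 30% in these data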;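 further: 0% = plate median of compound wells and 100% = S159A mutant with DMSO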
Target sequence (Q8VD66 whole entry, looked up): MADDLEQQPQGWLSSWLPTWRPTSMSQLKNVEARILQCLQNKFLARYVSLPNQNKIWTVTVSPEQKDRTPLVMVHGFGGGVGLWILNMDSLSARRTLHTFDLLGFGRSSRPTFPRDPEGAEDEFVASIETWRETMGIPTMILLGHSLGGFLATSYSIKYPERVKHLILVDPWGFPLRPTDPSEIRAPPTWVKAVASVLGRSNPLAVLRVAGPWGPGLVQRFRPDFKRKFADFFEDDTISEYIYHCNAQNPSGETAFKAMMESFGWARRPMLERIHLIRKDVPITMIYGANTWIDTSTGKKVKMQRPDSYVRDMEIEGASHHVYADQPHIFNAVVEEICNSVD
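Test system: mouse ABHD4 enzyme, wild type. Reagent: FP-Rh fluorescent activity-based probe, added after compound pre-incubation. Timing: pre-incubation 45 min, probe exposure 60 min, at 25 °C. Technique: FP readout, ex 525 nm / em 598 nm. Benchmarks: high control S159A mutant with DMSO, low control median of compound wells.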
PAFAH1B2 inh – inhibitors of human PAFAH1B2 | recombinant PAFAH1B2, FP-rhodamine activity probe, fluorescence polarization | inhibition, % at 3.39 µM | actives 1.2% (n = 340,000);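 active means inhibition above the mean of all tested compounds plus 3 SD, cut at about 24% in these data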;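 further: 0% = enzyme with DMSO and 100% = wells lacking PAFAH1B2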
Target sequence (P68402 whole entry, looked up): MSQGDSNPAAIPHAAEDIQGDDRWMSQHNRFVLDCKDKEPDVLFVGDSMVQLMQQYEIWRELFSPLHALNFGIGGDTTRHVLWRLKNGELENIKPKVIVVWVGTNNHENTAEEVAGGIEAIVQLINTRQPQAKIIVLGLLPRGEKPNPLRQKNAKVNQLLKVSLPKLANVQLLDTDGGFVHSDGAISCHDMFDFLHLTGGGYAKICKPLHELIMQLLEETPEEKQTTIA
PAFAH2 FP inh – inhibitors of human PAFAH2. recombinant PAFAH2, FP-rhodamine activity probe, fluorescence polarization. inhibition, % at 3.39 µM. actives 0.99% (n = 340,000). AID 492956;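 active means inhibition above the mean over all tested compounds plus 3 SD, cut at about 30% in these data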;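 further: inhibitors block probe labeling of enzyme so polarization drops; 0% = enzyme with DMSO and 100% = wells lacking PAFAH2 protein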
pPAFAH inh – pPAFAH (human) enzyme inhibition | recombinant pPAFAH, FP-rhodamine probe fluorescence polarization | Q13093 | actives 1.5% (n = 330,000) | inhibition, % at 3.39 µM;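 active means inhibition above the mean inhibition across the screen plus 3 SD, cut at about 25% in these data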;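 further: inhibitors block binding of the rhodamine activity-based probe so polarization drops; 0% = enzyme with DMSO and 100% = wells lacking pPAFAH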
PAFAH1B3 FP inh – inhibitors of human PAFAH1B3; Q15102; recombinant PAFAH1B3, FP-rhodamine probe, fluorescence polarization; inhibition, % at 3.39 µM; actives 0.28% (n = 340,000);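 active means inhibition above the screen-wide average of all tested compounds plus 3 SD, cut at about 25% in these data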;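 further: 0% = enzyme with DMSO only and 100% = wells lacking PAFAH1B3 protein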
mABHD4 conf – ABHD4 (mouse) inhibition, FP confirmation | shares compounds with ABHD4 inh | purified mABHD4, FP-Rh probe fluorescence polarization | inhibition, % at 8.92 µM | actives 55% (n = 1,800) | AID 720658;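 active means mean inhibition across replicates above the hit cutoff set in the primary screen, cut at about 30% in these data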;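 further: 0% = wild-type ABHD4 with DMSO and 100% = catalytically dead S159A mutant with DMSO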
Active calls of the source: *; nt = no result shown; ! = repeats disagree.

SMILES	HTRA1 inhibitor	ABHD4 inh	PAFAH1B2 inh	PAFAH2 FP inh	pPAFAH inh	PAFAH1B3 FP inh	mABHD4 conf
S=c1[nH]nc(-c2cc(-c3ccccc3)n[nH]2)n1N=Cc1cccc(Oc2ccccc2)c1	nt	-5.4	nt	nt	nt	nt	nt
CCN(CC)c1ccc(Nc2nc(-c3cccnc3)cs2)cc1	35.0	29.7*	11.5	4.4	17.5	0.9	35.1*
CC(CCN1CCC(C(O)(c2ccccc2)c2ccccc2)CC1)Oc1ccc(C#N)cc1F (stereo unspecified)	nt	-2.0	nt	nt	nt	nt	nt
CC(C)C[C@H]1CN([C@@H](Cc2ccccc2)CN2CCC[C@H]2CN2C(=O)C(=O)NC[C@@H]2Cc2ccccc2)C(=O)C(=O)N1CC1CCCCCC1	nt	6.0	nt	nt	nt	nt	nt
Nc1ccc(Br)c2cccnc12	20.4	39.9*	-0.7	8.6	10.1	8.0	15.9
O=C(NCCc1c[nH]c2ccccc12)OCc1cn(Cc2cc(F)cc(F)c2)nn1	nt	-8.2	nt	nt	nt	nt	nt
CCOc1cccc(C=NNc2ccc(S(=O)(=O)Nc3ccccc3C(=O)O)cc2[N+](=O)[O-])c1O	14.0	61.9*	16.0	7.1	30.1*	9.5	66.1*
CCCCNc1c(-c2ccc(SC(C)CC)c(OC)c2)nc2ccc(C)cn12 (stereo unspecified)	-19.2	35.9*	8.1	4.4	23.4	10.1	46.9*
COc1ccc(/C=C/C(=O)c2ccc(OC)cc2OC)c(OC)c1	-25.6	0.0	-0.7	-10.0	-6.2	2.1	nt
CCC(C)Sc1cccc(-c2nc3ccc(C)cn3c2NCc2ccccc2)c1 (stereo unspecified)	-22.2	35.9*!	12.3	16.4	20.9	2.0	32.2*
Cc1ccc(C(=O)C2CCN(CC(=O)N3CCOCC3)CC2)cc1	nt	0.9	nt	nt	nt	nt	nt
Cc1[nH]c2c(ccc3ccccc32)c1C1C(CCN)C1(C)C (stereo unspecified)	23.5	30.4*	-2.2	0.8	-2.4	0.4	47.0*
COc1ccc(S(=O)(=O)N(C)C[C@H]2Oc3ccc(NS(=O)(=O)c4ccccc4)cc3CC(=O)N([C@H](C)CO)C[C@@H]2C)cc1	0.8	-4.9	11.1	4.5	15.4	10.7	nt
CCN1CCc2c(sc(NC(=O)c3ccc(S(=O)(=O)N4CCOCC4)cc3)c2C(N)=O)C1	-2.3	1.4	8.8	-6.9	-5.3	-0.9	nt
CN(C)S(=O)(=O)c1cccc(C(=O)N/N=C\c2ccccc2[N+](=O)[O-])c1	nt	8.7	nt	nt	nt	nt	nt
O=C(c1ccc(S(=O)(=O)Nc2ccccc2F)cc1)N1CCN(c2ccccn2)CC1	8.1	2.7	2.1	-2.4	3.4	5.2	nt
O=C(NCc1ccccc1)c1sc(=S)n2c1[nH]c(=O)c1ccccc12	9.9	32.3*	53.6*	42.3*	33.9*	31.4*	42.4*
COc1ccc(Cn2ccc3ccc(-c4ccc5ccn(C(=O)C6CCC6)c5c4)cc32)cc1	nt	-12.4	nt	nt	nt	nt	nt
CN(C)c1ccc(C=Nc2ccc(N(C)C)cc2)cc1	34.7	37.4*	5.6	0.1	19.1	5.2	22.1
CCOC(=O)C(=C1Nc2ccccc2N1)n1c(-c2ccco2)nc2ccccc21	nt	32.0*	nt	nt	nt	nt	12.6
Cc1ccn2c(NC3CCCCC3)c(-c3cccc(SC4CCCCC4)c3)nc2c1	-14.6	30.8*!	7.0	4.7	7.9	4.4	25.3
O=S(=O)(N=C1C=CC(=NS(=O)(=O)c2ccccc2)c2ccccc21)c1ccccc1	-2.1	63.8*	nt	nt	nt	nt	76.2*
C(=N\Nc1nc2ccccc2[nH]1)/c1ccccn1	33.9	33.7*	1.9	3.8	nt	1.1	32.4*
CCc1noc(C)c1C(=O)N(C)CC(=O)Nc1ccc(Br)cc1C	-2.1	41.0*	2.8	-3.1	-1.6	2.6	1.8
O=C(COC(=O)c1cc(Cl)ccc1Cl)NC1CCCC1	-4.2	-5.6	3.3	13.0	4.5	-1.2	nt
SMILES	HTRA1 inhibitor	ABHD4 inh	PAFAH1B2 inh	PAFAH2 FP inh	pPAFAH inh	PAFAH1B3 FP inh	mABHD4 conf
N=c1c2c(ccn1CCCc1ccccc1)Oc1ccc3ccccc3c1C2c1ccccc1 (stereo unspecified)	nt	-58.1	nt	nt	nt	nt	nt
Cc1cc(C)c(S(=O)(=O)/N=C2\C=C(NS(=O)(=O)c3ccccc3)C(=O)c3ccccc32)c(C)c1	12.7	45.0*	-0.4	4.1	1.0	-5.0	42.4*
COc1ccccc1C(=O)Oc1ccc2c(c1)O/C(=C\c1ccncc1)C2=O	-5.1	3.8	3.2	-1.3	3.3	6.0	nt
c1cc(-c2ccoc2)n2ccnc2c1	nt	50.0*	nt	nt	nt	nt	13.6
CN(c1ccc(O)cc1)c1nc(O)c(C2=c3ccccc3=NC2=O)s1	7.0	43.1*	5.9	1.7	2.2	10.4	64.9*
CCC(C)Sc1cccc(-c2nc3ccc(Cl)cn3c2NCc2ccccc2)c1 (stereo unspecified)	-28.6	nt	3.5	-1.7	12.5	3.0	nt
O=C(COC(=O)c1cc(S(=O)(=O)N2CCOCC2)ccc1F)NC1CCCCC1	-2.7	-1.8	5.8	0.6	2.1	3.9	nt
O=C(O)c1ccc(NS(=O)(=O)c2ccc3c(c2)C(=O)c2ccccc2C3=O)cc1	nt	36.2*	nt	nt	17.6	nt	58.0*
COc1ccc(/C=N/c2c(-c3ccco3)nc3ccccn23)cc1OC	26.3	44.2*	11.8	-1.7	18.4	14.1	3.3
Cc1cc(C(c2ccc(C)o2)c2ccc(C)o2)c(O)c([N+](=O)[O-])c1	14.9	43.5*	2.2	4.7	16.5	-1.6	7.4
COc1ccc(C(=O)CSc2nc(C)cc(=O)[nH]2)cc1C	10.5	0.9	-0.4	1.1	5.8	9.6	nt
Cc1ccc(N2CCN(C(=O)N3CCOCC3)CC2)cc1C	-4.1	6.6	2.9	-4.3	1.0	-3.4	nt
O=[N+]([O-])c1ccc(Nc2ccccc2)c2nonc12	3.8	-6.0	6.3	-2.0	11.1	14.2	nt
O=C(Nc1ccc(Oc2ccccc2)cc1)C1CCN(c2nnc(-n3cccc3)s2)CC1	nt	1.9	nt	nt	nt	nt	nt
CN(c1ccccc1)c1ccc(/C=C(/CCC(=O)O)c2nc3ccccc3s2)cc1[N+](=O)[O-]	33.4	46.4*	93.7*	40.6*	nt	11.9	56.0*
Fc1ccccc1-c1ccc(/C=N/Nc2nc3ccccc3[nH]2)o1	18.3	40.1*	6.0	2.8	4.5	15.7	46.1*
COc1cc(-c2nc3ccccn3c2/N=C/c2ccc(F)cc2)ccc1O	-9.3	2.6	6.0	15.2	-2.5	10.0	nt
CC(=O)Oc1ccc2c(c1)O/C(=C\c1ccncc1)C2=O	4.1	nt	0.5	-7.2	3.2	2.6	nt
Oc1ccccc1N=Cc1sc2ccccc2c1Cl	6.1	32.4*	3.8	5.0	11.0	3.8	-5.9
Cc1cccc(C)c1OCC(=O)N/N=C/c1cc2c(cc1[N+](=O)[O-])OCO2	2.0	1.1	3.9	8.5	6.1	10.0	nt
CCCCNc1c(-c2cccc(-c3cc(C(C)=O)cs3)c2)nc2cc(C)ccn12	5.0	41.7*	6.6	4.7	32.6*	9.6	45.7*
CCCCN1C(=O)/C(=C/C=C2\SCCN2C)SC1=S	11.0	32.8*	-1.0	23.3	nt	0.4	20.1

High-throughput results as filed in PubChem.
